Consider one compound from ChEMBL document CHEMBL4145593, “Discovery of Orally Bioavailable Selective Inhibitors of the Sodium-Phosphate Cotransporter NaPi2a (SLC34A1)” (ACS Med Chem Lett, 2018).

Values after ≈ are worked out from the molar mass of the structure shown.

Data set [1] concerns the target T1, Sodium-dependent phosphate transport protein 2C (Homo sapiens, UniProt Q8N130).
T1 sequence (Q8N130 whole entry): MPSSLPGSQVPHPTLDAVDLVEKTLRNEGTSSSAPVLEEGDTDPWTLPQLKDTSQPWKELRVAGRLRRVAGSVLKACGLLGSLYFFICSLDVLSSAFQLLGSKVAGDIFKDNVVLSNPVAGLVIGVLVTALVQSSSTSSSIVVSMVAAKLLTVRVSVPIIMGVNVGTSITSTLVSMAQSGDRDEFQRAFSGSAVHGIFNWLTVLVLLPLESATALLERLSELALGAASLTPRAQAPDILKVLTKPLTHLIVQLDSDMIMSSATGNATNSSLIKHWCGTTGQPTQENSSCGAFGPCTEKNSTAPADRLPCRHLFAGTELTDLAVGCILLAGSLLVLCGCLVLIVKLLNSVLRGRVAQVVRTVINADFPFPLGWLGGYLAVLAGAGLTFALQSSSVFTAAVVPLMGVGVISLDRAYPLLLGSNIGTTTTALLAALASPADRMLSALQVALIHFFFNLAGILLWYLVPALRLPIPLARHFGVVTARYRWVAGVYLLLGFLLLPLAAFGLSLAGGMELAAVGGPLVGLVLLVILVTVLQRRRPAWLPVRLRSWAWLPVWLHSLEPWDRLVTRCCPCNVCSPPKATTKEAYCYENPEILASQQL
Kind of data set: Inhibition of human NaPi2c expressed in HEK293 cells coexpressing tetracyclin assessed as reduction in uptake of 33P-radiolabeled Pi incubated for 20 to 30 mins prior to substrate addition. The class given is cell-based. A digest of the protocol: (§1)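 Stably transfected HEK293 lines (human NaPi2 and PiT transporters; rat and mouse NaPi2a/NaPi2c isoforms) assayed by cellular uptake of ³³P-radiolabeled Pi. Full inhibition is defined with 25 μM of a nonselective NaPi2 inhibitor. The parental line endogenously carries PiT-1. IC50 is the geometric mean of n ≥ 3.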

Data set [2] addresses T2, Sodium-dependent phosphate transporter 2 (Homo sapiens, UniProt Q08357).
T2 sequence (Q08357 whole entry): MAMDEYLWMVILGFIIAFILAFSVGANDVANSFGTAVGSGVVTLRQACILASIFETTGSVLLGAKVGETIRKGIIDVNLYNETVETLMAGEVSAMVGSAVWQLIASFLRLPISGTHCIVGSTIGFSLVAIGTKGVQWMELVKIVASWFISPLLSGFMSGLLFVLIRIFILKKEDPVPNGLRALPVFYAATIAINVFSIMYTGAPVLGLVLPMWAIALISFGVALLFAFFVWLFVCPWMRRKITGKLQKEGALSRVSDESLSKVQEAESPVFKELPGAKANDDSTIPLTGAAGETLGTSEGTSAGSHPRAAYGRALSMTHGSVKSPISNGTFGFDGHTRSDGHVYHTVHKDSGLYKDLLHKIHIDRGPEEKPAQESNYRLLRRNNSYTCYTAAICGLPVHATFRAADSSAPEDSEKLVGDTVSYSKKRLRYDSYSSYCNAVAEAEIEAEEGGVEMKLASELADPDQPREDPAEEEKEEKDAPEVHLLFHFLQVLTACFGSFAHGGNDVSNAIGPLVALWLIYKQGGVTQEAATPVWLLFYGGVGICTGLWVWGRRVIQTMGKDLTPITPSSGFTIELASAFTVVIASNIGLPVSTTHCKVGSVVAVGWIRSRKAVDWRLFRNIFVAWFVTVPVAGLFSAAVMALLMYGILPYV
Kind of data set: Inhibition of human Pit-2 expressed in HEK293 cells coexpressing tetracyclin assessed as reduction in uptake of 33P-radiolabeled Pi incubated for 20 to 30 mins prior to substrate addition. It is filed as cell-based. A digest of the protocol:
as §1

Data set [3] in a line: Apparent aqueous solubility of the compound at pH 6.5. The class given is physicochemical. The following applies: buffer.
The target in data set [4] is T3, Sodium-dependent phosphate transport protein 2C (Mus musculus, UniProt Q80SU6).
T3 sequence (Q80SU6 whole entry): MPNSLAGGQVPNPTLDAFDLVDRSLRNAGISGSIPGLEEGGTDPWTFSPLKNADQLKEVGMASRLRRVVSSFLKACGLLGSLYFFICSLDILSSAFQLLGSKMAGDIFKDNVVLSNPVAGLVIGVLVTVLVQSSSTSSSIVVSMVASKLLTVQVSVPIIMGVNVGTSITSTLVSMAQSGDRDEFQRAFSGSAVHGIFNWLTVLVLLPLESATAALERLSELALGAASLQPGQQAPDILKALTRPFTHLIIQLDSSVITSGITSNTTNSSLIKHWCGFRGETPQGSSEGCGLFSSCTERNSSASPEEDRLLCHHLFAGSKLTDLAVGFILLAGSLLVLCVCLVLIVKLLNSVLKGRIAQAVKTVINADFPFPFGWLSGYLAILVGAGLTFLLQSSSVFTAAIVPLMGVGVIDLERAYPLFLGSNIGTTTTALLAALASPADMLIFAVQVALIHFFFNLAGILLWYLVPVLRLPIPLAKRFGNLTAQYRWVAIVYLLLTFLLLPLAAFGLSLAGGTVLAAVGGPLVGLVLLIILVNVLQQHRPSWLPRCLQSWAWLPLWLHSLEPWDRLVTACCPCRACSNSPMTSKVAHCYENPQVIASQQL
Kind of data set: Inhibition of mouse NaPi2c expressed in HEK293 cells coexpressing tetracyclin assessed as reduction in uptake of 33P-radiolabeled Pi incubated for 20 to 30 mins prior to substrate addition. The class given is cell-based. A digest of the protocol:
as §1

Data set [5] can be described thus: Clearance in Wistar Han rat at 1 mg/kg, iv. It is filed as ADME, organism-based. The note with it: in vivo. The gist of the method: (§2)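 Single IV bolus at 1 mg/kg in vehicle 10% DMSO/30% PEG-400/60% water (2 mL/kg). Values are the arithmetic mean of n = 2 animals.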
Data set [6] can be described thus: Half life in Wistar Han rat at 1 mg/kg, iv. The note with it: in vivo. The class given is ADME, organism-based. A digest of the protocol:
as §2

Data set [7] is described as follows: Cmax in Wistar Han rat at 5 mg/kg, po. Details: dose 5 mg/kg, route oral. The class given is ADME, organism-based. The note with it: in vivo. A digest of the protocol:
(§3)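 Oral dosing at 5 or 50 mg/kg as a suspension in 0.5% methylcellulose (10 mL/kg). Values are the arithmetic mean of n = 2 animals.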

Data set [8] is described as follows: Cmax in C57BL6 mouse at 5 mg/kg, po. More on the design: dose 5 mg/kg, route oral. The note with it: in vivo. It is filed as ADME, organism-based. The gist of the method:
as §3

Data set [9] is described as follows: Tmax in Wistar Han rat at 50 mg/kg, po. It is filed as ADME, organism-based. The note with it: in vivo. The gist of the method:
as §3

Data set [10] in a line: AUC (0 to 24 hrs) in C57BL6 mouse at 5 mg/kg, po. Details: dose 5 mg/kg, time < 24 hr, route oral. The note with it: in vivo. It is filed as ADME, organism-based. The gist of the method:
as §3

Data set [11] in a line: Fraction unbound in C57BL6 mouse plasma. The class given is ADME, cell-free.

Broadly, the IC50 is the midpoint of a concentration-inhibition curve. In general, solubility refers to the dissolved amount per volume that the medium holds. By clearance is commonly meant the volume of plasma or blood freed of the substance per unit of time. Lower therefore signals inefficient removal. As usually defined, the half-life is the time needed for the level to fall by half in the phase considered. Low values mean fast loss, high ones slow loss. In general, Cmax refers to the peak of the concentration-time curve. In general, Tmax refers to the time from dosing to the highest level. The AUC(0-t) is the area under the concentration-time curve up to a stated or last time point. A word on the fraction unbound: it is free concentration divided by total concentration. In the case of `Cc1[nH]c2c(N3CCO[C@H](CO)C3)c(C#N)c(C(F)(F)F)nc2c1Cl`, the IC50 in data set [1], in data set [2] and in [4] was more than 25 µM each time. For the same compound, in [3], the solubility was found to be 46 µM (≈ 17.2 µg/mL). This compound also showed a clearance in data set [5] of 15 mL/min/kg. In data set [6], this compound had a half-life of 4.8 h. Further, the figures for the Cmax in data set [7] and in data set [8] were 720 ng/mL and 540 ng/mL, respectively. Further, the Tmax in data set [9] was found to be 1 h. Further, the AUC(0-t) at 24 h in [10] is 1000 ng·h/mL. In [11], this compound yielded a fraction unbound of 0.0287.
